Test results: ChEMBL document CHEMBL4725236, “Synthesis and pharmacological evaluation of bivalent tethered ligands to target the mGlu heterodimeric receptor results in a compound with mGlu homodimer selectivity” (Bioorg Med Chem Lett, 2020)

Columns and labels:
Assay type in all cases: cell-based
[1] = Positive allosteric modulation of rat mGlu2/mGlu4 receptor expressed in HEK293 cells coexpressing GIRK assessed as thallium influx in presence of EC20 glutamate by CODA-RET assay
How it was run: (§1)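 HEK293 cells co-expressing mGlu2, mGlu4 and GIRK channels; thallium flux read-out. Test compound concentration-response in the presence of a fixed EC20 glutamate concentration. Gives EC50, Hill slope and maximal response as % of a saturating glutamate concentration. N=3 experiments, each in triplicate.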

[2] = test system: HEK293; assay: Positive allosteric modulation of rat mGlu2/mGlu4 receptor expressed in HEK293 cells coexpressing GIRK assessed as thallium influx by CODA-RET assay relative to glutamate; settings: filed as positive allosteric modulator; how it was run: as §1
[3] = biological target: Metabotropic glutamate receptor 2 (Rattus norvegicus, UniProt P31421); assay: Positive allosteric modulation of rat mGlu2 receptor expressed in HEK293 cells coexpressing GIRK assessed as thallium influx in presence of EC20 glutamate by CODA-RET assay
Metabotropic glutamate receptor 2, sequence (P31421 whole entry): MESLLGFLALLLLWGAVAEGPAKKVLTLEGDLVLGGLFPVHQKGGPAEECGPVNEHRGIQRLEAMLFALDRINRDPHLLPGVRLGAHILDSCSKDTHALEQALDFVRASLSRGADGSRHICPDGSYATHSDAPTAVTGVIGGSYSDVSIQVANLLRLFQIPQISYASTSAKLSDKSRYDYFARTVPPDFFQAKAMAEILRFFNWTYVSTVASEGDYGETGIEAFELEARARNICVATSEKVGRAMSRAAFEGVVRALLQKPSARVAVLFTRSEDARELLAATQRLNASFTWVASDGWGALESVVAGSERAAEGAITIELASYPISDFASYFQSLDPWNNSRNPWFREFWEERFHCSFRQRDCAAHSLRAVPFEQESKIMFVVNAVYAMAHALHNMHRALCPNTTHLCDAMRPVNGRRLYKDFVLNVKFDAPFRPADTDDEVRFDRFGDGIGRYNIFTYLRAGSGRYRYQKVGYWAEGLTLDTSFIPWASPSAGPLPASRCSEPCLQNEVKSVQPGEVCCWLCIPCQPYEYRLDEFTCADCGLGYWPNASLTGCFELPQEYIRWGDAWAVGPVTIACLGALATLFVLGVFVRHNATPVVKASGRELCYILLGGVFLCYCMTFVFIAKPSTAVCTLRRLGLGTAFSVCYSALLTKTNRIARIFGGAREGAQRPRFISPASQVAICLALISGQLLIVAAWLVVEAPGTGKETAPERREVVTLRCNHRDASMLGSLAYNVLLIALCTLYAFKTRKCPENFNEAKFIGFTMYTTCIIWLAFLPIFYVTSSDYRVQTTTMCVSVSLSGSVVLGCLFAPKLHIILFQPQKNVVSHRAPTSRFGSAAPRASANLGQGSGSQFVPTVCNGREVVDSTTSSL
How it was run: (§2)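 HEK293/GIRK thallium flux assay in cells expressing only mGlu2 or only mGlu4. Concentration-response measured against a fixed EC20 glutamate level. Potency (EC50), Hill slope and efficacy (% of the response to saturating glutamate) come from a single experiment run in triplicate.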

[4] = biological target: Metabotropic glutamate receptor 2 (Rattus norvegicus) (UniProt P31421); assay: Positive allosteric modulation of rat mGlu2 receptor expressed in HEK293 cells coexpressing GIRK assessed as thallium influx by CODA-RET assay relative to glutamate; settings: filed as positive allosteric modulator; how it was run: as §2
Metabotropic glutamate receptor 2 (Rattus norvegicus), sequence (P31421 19-872 limits assumed): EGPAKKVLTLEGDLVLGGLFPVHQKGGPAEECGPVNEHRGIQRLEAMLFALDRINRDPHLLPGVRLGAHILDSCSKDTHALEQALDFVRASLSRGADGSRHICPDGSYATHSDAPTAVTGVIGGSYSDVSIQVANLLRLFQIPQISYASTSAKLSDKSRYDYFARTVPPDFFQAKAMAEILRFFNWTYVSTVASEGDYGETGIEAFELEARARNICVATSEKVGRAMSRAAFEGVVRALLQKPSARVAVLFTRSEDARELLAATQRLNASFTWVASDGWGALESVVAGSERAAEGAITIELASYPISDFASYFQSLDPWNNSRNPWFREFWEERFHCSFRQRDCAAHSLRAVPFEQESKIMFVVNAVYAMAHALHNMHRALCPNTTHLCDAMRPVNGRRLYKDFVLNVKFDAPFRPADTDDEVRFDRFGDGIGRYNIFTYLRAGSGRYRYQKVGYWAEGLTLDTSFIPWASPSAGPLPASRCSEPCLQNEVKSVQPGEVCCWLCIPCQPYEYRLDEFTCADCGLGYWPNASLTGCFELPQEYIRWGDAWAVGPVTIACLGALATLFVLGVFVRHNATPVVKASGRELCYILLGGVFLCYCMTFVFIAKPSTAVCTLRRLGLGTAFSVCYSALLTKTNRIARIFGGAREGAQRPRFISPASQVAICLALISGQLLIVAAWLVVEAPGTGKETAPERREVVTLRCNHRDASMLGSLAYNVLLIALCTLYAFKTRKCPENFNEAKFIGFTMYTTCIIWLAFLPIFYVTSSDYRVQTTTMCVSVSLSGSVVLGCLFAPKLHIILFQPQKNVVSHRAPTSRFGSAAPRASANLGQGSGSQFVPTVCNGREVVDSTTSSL

[5] = biological target: Metabotropic glutamate receptor 4 (Rattus norvegicus, UniProt P31423); assay: Positive allosteric modulation of rat mGlu4 receptor expressed in HEK293 cells coexpressing GIRK assessed as thallium influx in presence of EC20 glutamate by CODA-RET assay; how it was run: as §2
Metabotropic glutamate receptor 4, sequence (P31423 whole entry): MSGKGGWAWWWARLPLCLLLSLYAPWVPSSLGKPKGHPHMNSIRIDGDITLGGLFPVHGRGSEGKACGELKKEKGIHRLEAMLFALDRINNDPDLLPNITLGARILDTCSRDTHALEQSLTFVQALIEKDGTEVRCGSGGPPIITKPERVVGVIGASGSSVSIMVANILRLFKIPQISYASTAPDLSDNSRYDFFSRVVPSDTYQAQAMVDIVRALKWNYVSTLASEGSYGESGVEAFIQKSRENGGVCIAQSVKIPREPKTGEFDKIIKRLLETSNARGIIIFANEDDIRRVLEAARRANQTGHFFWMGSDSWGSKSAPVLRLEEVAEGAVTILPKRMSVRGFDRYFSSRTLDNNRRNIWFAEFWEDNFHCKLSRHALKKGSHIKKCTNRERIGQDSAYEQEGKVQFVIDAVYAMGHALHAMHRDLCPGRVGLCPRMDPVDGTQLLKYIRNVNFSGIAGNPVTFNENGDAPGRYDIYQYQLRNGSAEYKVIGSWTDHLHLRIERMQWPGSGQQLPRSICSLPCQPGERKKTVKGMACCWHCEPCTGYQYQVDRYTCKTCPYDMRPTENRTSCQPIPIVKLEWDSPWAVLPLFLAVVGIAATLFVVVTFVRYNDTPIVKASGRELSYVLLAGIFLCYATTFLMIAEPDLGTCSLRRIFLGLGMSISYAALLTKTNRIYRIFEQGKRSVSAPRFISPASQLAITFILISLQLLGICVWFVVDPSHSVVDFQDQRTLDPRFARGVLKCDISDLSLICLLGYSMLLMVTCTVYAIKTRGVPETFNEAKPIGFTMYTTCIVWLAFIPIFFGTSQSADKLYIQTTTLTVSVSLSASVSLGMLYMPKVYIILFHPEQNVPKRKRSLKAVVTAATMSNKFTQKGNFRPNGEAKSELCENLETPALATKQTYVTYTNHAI

[6] = biological target: Metabotropic glutamate receptor 4 (Rattus norvegicus) (UniProt P31423); assay: Positive allosteric modulation of rat mGlu4 receptor expressed in HEK293 cells coexpressing GIRK assessed as thallium influx by CODA-RET assay relative to glutamate; settings: filed as positive allosteric modulator; how it was run: as §2
Metabotropic glutamate receptor 4 (Rattus norvegicus), sequence (P31423 whole entry): as above

SMILES: COc1cc(NC(=O)c2ccccn2)ccc1NC(=O)c1ccc(NC(=O)COCC(=O)NCCCCCCNC(=O)COc2ccc(-c3cccc(COc4cc5c(c(C)c4C)C(=O)C(C4CCCC4)C5)c3)cc2C(=O)O)cc1Cl (stereo not given)
- EC50 [1]: 680 nM
- Emax [2]: 101%
- EC50 [3]: 62 nM
- Emax [4]: 102%
- EC50 [5]: 32 nM
- Emax [6]: 106%

SMILES: COc1cc(NC(=O)c2ccccn2)ccc1NC(=O)c1ccc(NC(=O)COCC(=O)NCCCCCCCCCCCCNC(=O)COc2ccc(-c3cccc(COc4cc5c(c(C)c4C)C(=O)C(C4CCCC4)C5)c3)cc2C(=O)O)cc1Cl (stereo not given)
- EC50 [1]: 2070 nM
- Emax [2]: 71%
- EC50 [3]: 1180 nM
- Emax [4]: 102%
- EC50 [5]: > 10000 nM
- Emax [6]: 45%

SMILES: COc1cc(NC(=O)c2ccccn2)ccc1NC(=O)c1ccc(NC(=O)COCC(=O)NCCNC(=O)COc2ccc(-c3cccc(COc4cc5c(c(C)c4C)C(=O)C(C4CCCC4)C5)c3)cc2C(=O)O)cc1Cl (stereo not given)
- EC50 [1]: 463 nM
- Emax [2]: 70%
- EC50 [3]: 281 nM
- Emax [4]: 92%
- EC50 [5]: 657 nM
- Emax [6]: 104%

SMILES: COc1cc(NC(=O)c2ccccn2)ccc1NC(=O)c1ccc(NC(=O)COCC(=O)NCCCCCCCNC(=O)COc2ccc(-c3cccc(COc4cc5c(c(C)c4C)C(=O)C(C4CCCC4)C5)c3)cc2C(=O)O)cc1Cl (stereo not given)
- EC50 [1]: 524 nM
- Emax [2]: 86%
- EC50 [3]: 122 nM
- Emax [4]: 101%
- EC50 [5]: 30 nM
- Emax [6]: 85%

SMILES: Cc1c(OCc2cccc(-c3cccc(C(=O)O)c3)c2)cc2c(c1C)C(=O)C(C1CCCC1)C2 (stereo not given)
- EC50 [3]: 69 nM
- Emax [4]: 118%

SMILES: Cc1c(OCc2cccc(-c3ccc(O)c(C(=O)O)c3)c2)cc2c(c1C)C(=O)C(C1CCCC1)C2 (stereo not given)
- EC50 [3]: 62 nM
- Emax [4]: 113%

SMILES: COc1cc(NC(=O)c2ccccn2)ccc1NC(=O)c1ccc(NC(=O)COCC(=O)NCCCNC(=O)COc2ccc(-c3cccc(COc4cc5c(c(C)c4C)C(=O)C(C4CCCC4)C5)c3)cc2C(=O)O)cc1Cl (stereo not given)
- EC50 [1]: 90 nM
- EC50 [3]: 54 nM
- Emax [4]: 100%
- EC50 [5]: 38 nM
- Emax [6]: 114%

SMILES: COc1cc(NC(=O)c2ccccn2)ccc1NC(=O)c1ccc(NC(=O)COCC(=O)NCCCCNC(=O)COc2ccc(-c3cccc(COc4cc5c(c(C)c4C)C(=O)C(C4CCCC4)C5)c3)cc2C(=O)O)cc1Cl (stereo not given)
- EC50 [1]: 150 nM
- Emax [2]: 88%
- EC50 [3]: 98 nM
- Emax [4]: 98%
- EC50 [5]: 33 nM
- Emax [6]: 113%

SMILES: COc1ccc(-c2cccc(COc3cc4c(c(C)c3C)C(=O)C(C3CCCC3)C4)c2)cc1C(=O)O (stereo not given)
- EC50 [1]: 300 nM
- Emax [2]: 64.5%
- EC50 [3]: 84.3 nM
- Emax [4]: 88.2%

SMILES: COc1cc(NC(=O)c2ccccn2)ccc1NC(=O)c1ccccc1Cl
- EC50 [1]: 2760 nM
- Emax [2]: 42%
- EC50 [5]: 34 nM
- Emax [6]: 94.4%

SMILES: COc1cc(NC(=O)c2ccccn2)ccc1NC(=O)c1ccc(NC(=O)COCC(=O)NCCCCCCCCCCNC(=O)COc2ccc(-c3cccc(COc4cc5c(c(C)c4C)C(=O)C(C4CCCC4)C5)c3)cc2C(=O)O)cc1Cl (stereo not given)
- EC50 [1]: 350 nM
- Emax [2]: 86%
- EC50 [3]: 134 nM
- Emax [4]: 102%
- EC50 [5]: > 10000 nM
- Emax [6]: 41%

SMILES: COc1cc(NC(=O)c2ccccn2)ccc1NC(=O)c1ccc(NC(=O)COCC(=O)NCCCCCNC(=O)COc2ccc(-c3cccc(COc4cc5c(c(C)c4C)C(=O)C(C4CCCC4)C5)c3)cc2C(=O)O)cc1Cl (stereo not given)
- EC50 [1]: 128 nM
- Emax [2]: 89%
- EC50 [3]: 92 nM
- Emax [4]: 102%
- EC50 [5]: 35 nM
- Emax [6]: 110%

SMILES: COc1cc(NC(=O)c2ccccn2)ccc1NC(=O)c1ccc(NC(=O)COCC(=O)NCCCCCCCCNC(=O)COc2ccc(-c3cccc(COc4cc5c(c(C)c4C)C(=O)C(C4CCCC4)C5)c3)cc2C(=O)O)cc1Cl (stereo not given)
- EC50 [1]: 371 nM
- Emax [2]: 83%
- EC50 [3]: 94 nM
- Emax [4]: 97%
- EC50 [5]: 32 nM
- Emax [6]: 52%
